Columns and labels:
[1] = biological target: Cannabinoid receptor 1 (Rattus norvegicus, UniProt P20272); test: Binding affinity to CB1 receptor in rat brain synaptosomal membranes; format: cell membranes
[2] = biological target: T1, Cannabinoid receptor 2 (Rattus norvegicus) (UniProt Q9QZN9); test: Binding affinity to CB2 receptor in rat spleen homogenates at 1 uM; format: tissue-based
T1 sequence (whole entry): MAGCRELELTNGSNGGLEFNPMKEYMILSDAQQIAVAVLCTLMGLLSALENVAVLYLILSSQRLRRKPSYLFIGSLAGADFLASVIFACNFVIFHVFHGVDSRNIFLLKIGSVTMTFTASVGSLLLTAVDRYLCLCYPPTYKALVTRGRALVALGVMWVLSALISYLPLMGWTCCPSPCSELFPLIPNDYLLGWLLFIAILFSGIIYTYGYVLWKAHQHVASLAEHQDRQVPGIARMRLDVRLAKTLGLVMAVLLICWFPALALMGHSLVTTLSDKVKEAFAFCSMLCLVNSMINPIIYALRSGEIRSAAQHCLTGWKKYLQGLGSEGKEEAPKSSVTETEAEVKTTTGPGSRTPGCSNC

[3] = test system: Mus musculus; test: Ex vivo displacement of [3H]CP-55940 from mouse brain homogenates without cerebellum at 10 mg/kg, iv after 30 mins; format: functional
In short: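 Mice dosed iv at 10 mg/kg and killed by decapitation 30 min later. Brain homogenized without cerebellum, and inhibition of [3H]-CP55940 binding measured in the homogenate.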

[4] = test system: Mus musculus; test: Reversal of CP-55940-induced inhibition of intestinal transit in mouse at 10 mg/kg, po; format: functional; parameters: scale not given: the % may be the effect or the level left
In short: (§1)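 Mice dosed orally with antagonist, then given CP55940 0.15 mg/kg ip to inhibit intestinal transit. Reversal scored as DE50 (mg/kg po) or as % reversal at a single oral dose.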

[5] = test system: Mus musculus; test: Reversal of CP-55940-induced hypothermia in po dosed mouse at 30 mg/kg, po; format: functional
In short: (§2)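 Mice dosed orally with antagonist, then challenged with CP55940 0.3 mg/kg ip to induce hypothermia. Reversal scored as DE50 (mg/kg po) or as % reversal at a single oral dose.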

[6] = test system: Mus musculus; test: Reversal of CP-55940-induced inhibition of intestinal transit in po dosed mouse; format: functional; in short: as §1
[7] = test system: Mus musculus; test: Reversal of CP-55940-induced hypothermia in po dosed mouse; format: functional; in short: as §2
[8] = Metabolic stability in mouse liver microsomes at 5 uM after 10 mins by HPLC analysis in presence of NADPH; format: ADME, Microsome
In short: (§3)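 Hepatic microsomal fractions from mouse, rat and human were used at 1 mg/mL microsomal protein, with 10 min incubation of substrate.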

[9] = test system: Liver microsomes; test: Metabolic stability in rat liver microsomes at 5 uM after 10 mins by HPLC analysis in presence of NADPH; format: ADME, Microsome; in short: as §3
[10] = test system: Liver microsomes; test: Metabolic stability in human liver microsomes at 5 uM after 10 mins by HPLC analysis in presence of NADPH; format: ADME, Microsome; in short: as §3
[11] = Cmax in Swiss CD1 mouse at 10 mg/kg, po after 2 hrs; format: ADME, organism-based; parameters: dose 10 mg/kg, route oral; conditions: in vivo
In short: (§4)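 Male Swiss CD1 mice received a single oral 10 mg/kg dose. Drug levels were measured in plasma (ng/mL) and brain (ng/g tissue) over 24 h.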

[12] = Drug level in Swiss CD1 mouse brain assessed per gram of tissue at 10 mg/kg, po after 6 hrs; format: ADME, organism-based; parameters: dose 10 mg/kg, route oral; conditions: read-out: Drug uptake; in short: as §4
[13] = AUC (0 to 24 hrs) ratio in brain to plasma of Swiss CD1 mouse at 10 mg/kg, po; format: ADME, organism-based; parameters: dose 10 mg/kg, route oral
[14] = biological target: T2, Cannabinoid receptor 1 (Homo sapiens, UniProt P21554); test: Inhibition of human recombinant CB1 receptor expressed in CHO cells; format: cell-based
[15] = biological target: T2, Cannabinoid receptor 1; test: Antagonist activity at CB1 receptor in forskolin-stimulated human U373-MG cells assessed as inhibition of CP-55940-induced cAMP accumulation; format: functional, cell-based, U-373MG ATCC
In short: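 Human U373-MG cells; forskolin-stimulated cAMP accumulation was inhibited with CP55940, and the antagonist was tested over a range of concentrations for reversal of that inhibition. The EC50 was derived from the concentration–response.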

[16] = Oral bioavailability in Swiss CD1 mouse at 10 mg/kg; conditions: in vivo

Cannabinoid receptor 1 (Rattus norvegicus, UniProt P20272), sequence (P20272 whole entry): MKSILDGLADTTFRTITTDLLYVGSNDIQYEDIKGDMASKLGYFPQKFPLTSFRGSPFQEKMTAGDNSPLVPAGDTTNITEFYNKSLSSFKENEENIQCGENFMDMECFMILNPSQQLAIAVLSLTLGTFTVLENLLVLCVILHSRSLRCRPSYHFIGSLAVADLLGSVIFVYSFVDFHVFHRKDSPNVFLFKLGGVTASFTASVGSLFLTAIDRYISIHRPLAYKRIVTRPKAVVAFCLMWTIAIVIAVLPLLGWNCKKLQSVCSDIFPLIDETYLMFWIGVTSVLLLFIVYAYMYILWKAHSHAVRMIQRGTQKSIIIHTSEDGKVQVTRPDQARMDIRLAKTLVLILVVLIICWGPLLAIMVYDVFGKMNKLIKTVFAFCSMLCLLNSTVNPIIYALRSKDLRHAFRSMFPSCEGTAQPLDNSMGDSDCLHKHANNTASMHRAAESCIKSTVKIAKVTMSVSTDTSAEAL
T2 sequence (P21554 whole entry): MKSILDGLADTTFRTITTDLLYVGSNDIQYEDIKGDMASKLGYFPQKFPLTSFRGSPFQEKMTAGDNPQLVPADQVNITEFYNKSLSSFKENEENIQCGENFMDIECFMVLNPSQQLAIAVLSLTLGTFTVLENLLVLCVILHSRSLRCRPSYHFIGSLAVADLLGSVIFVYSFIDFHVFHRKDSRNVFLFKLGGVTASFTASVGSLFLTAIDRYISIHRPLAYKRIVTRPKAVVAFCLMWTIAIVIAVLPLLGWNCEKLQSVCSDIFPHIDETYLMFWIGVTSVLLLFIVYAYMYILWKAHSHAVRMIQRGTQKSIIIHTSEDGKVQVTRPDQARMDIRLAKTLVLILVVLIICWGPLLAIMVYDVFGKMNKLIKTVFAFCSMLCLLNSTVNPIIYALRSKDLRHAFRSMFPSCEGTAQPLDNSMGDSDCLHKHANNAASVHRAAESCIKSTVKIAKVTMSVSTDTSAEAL

Compound `CS(=O)(=O)NCCCn1c(C(=O)N2CCC(C(N)=O)(N3CCCCC3)CC2)cc(-c2ccc(Cl)cc2Cl)c1-c1ccc(Cl)cc1` has an IC50 [1] of 1.4 nM, an inhibition [2] of 16% and an inhibition in vivo at 10 mg/kg [3] of 18%. It also gave an Activity [4] of 51% and an Activity [5] of 1%.
`Cn1c(C(=O)N2CCC(C(N)=O)(N3CCOCC3)CC2)cc(-c2ccc(Cl)cc2Cl)c1-c1ccc(Cl)cc1` gave an IC50 [1] of 34 nM, an inhibition [2] of 42% and an inhibition in vivo at 10 mg/kg [3] of 32%.
Compound `CC1(C)CCN(C2(C(N)=O)CCN(C(=O)c3cc(-c4ccc(Cl)cc4Cl)c(-c4ccc(Cl)cc4)n3CCCNS(C)(=O)=O)CC2)CC1` has an IC50 [1] of 4.3 nM, an inhibition [2] of 27% and an inhibition in vivo at 10 mg/kg [3] of 33%. The ED50 [6] was 4.1 mg/kg and the Activity [5] was 0%.
`NC(=O)C1(N2CCCCC2)CCN(C(=O)c2cc(-c3ccc(Cl)cc3Cl)c(-c3ccc(Cl)cc3)n2CCC(=O)O)CC1` showed an IC50 [1] of 180 nM and an inhibition [2] of 14%.
In the case of `Cn1c(C(=O)N2CCC(C(N)=O)(N3CCCCC3)CC2)cc(-c2ccc(Cl)cc2Cl)c1-c1ccc(Cl)cc1`, the IC50 [1] is reported as 0.2 nM, the inhibition [2] is reported as 48% and the inhibition in vivo at 10 mg/kg [3] is reported as 96%.
With `Cc1c(C(=O)NN2CCCCC2)nn(-c2ccc(Cl)cc2Cl)c1-c1ccc(Cl)cc1` [RIMONABANT] the inhibition [2] was 66%, the inhibition in vivo at 10 mg/kg [3] was 100% and the ED50 [6] was 1 mg/kg. It also gave an ED50 [7] of 0.6 mg/kg.
Work on `CS(=O)(=O)NCCCn1c(C(=O)N2CCC(C(N)=O)(N3CCC(F)(F)CC3)CC2)cc(-c2ccc(Cl)cc2Cl)c1-c1ccc(Cl)cc1` yielded an IC50 [1] of 1 nM, an inhibition [2] of 39% and an inhibition in vivo at 10 mg/kg [3] of 28%. For the same compound, the ED50 [6] was 2.4 mg/kg, the Activity [5] was 0% and the Stability [8] was “Stable”. For the same compound, the Stability [9] was “Stable”, the Stability [10] was “Stable” and the Cmax [11] was 570 ng/mL. For the same compound, the concentration at 6 h [12] was 6.4 ng/g, the Kp [13] was 0.01 and the IC50 [14] was 1.4 nM. It also gave an EC50 [15] of 15 nM and a bioavailability [16] of 37%.
Work on `CC(C)(CCCn1c(C(=O)N2CCC(C(N)=O)(N3CCCCC3)CC2)cc(-c2ccc(Cl)cc2Cl)c1-c1ccc(Cl)cc1)C(=O)O` yielded an IC50 [1] of 160 nM and an inhibition [2] of 52%.
Compound `CS(=O)(=O)CCn1c(C(=O)N2CCC(C(N)=O)(N3CCCCC3)CC2)cc(-c2ccc(Cl)cc2Cl)c1-c1ccc(Cl)cc1` has an IC50 [1] of 0.4 nM, an inhibition [2] of 26% and an inhibition in vivo at 10 mg/kg [3] of 19%.
For `Cn1c(C(=O)N2CCC(C(N)=O)(c3ccccc3)CC2)cc(-c2ccc(Cl)cc2Cl)c1-c1ccc(Cl)cc1`, the IC50 [1] was 0.7 nM, the inhibition [2] was 17% and the inhibition in vivo at 10 mg/kg [3] was 86%.
Compound `N#CCCn1c(C(=O)N2CCC(C(N)=O)(N3CCCCC3)CC2)cc(-c2ccc(Cl)cc2Cl)c1-c1ccc(Cl)cc1` has an IC50 [1] of 8 nM, an inhibition [2] of 18% and an inhibition in vivo at 10 mg/kg [3] of 39%.

Source: ChEMBL document CHEMBL1208718, “Rational design of a novel peripherally-restricted, orally active CB(1) cannabinoid antagonist containing a 2,3-diarylpyrrole motif” (Bioorg Med Chem Lett, 2010)
